Results: PMC2808857 (Journal of clinical pharmacology, 2009)
Where two headings read alike, the source gives them in different places.

Tests used:
[1] = tested on: patients with advanced refractory solid tumors; test: Toxicity assessment; assay type: in vivo, human
[2] = tested on: patients with refractory metastatic solid tumors; test: Response to therapy; assay type: in vivo, human
Outline: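 Patients with refractory metastatic solid tumors received oral test compound once daily (5–40 mg/day dose escalation), taken with water after overnight fasting. Dosing was initially continuous over 28-day cycles, then amended to 21 days on and 7 days off. Treatment continued until progression or toxicity. Measurable disease was assessed by RECIST, with radiographic studies at end of cycle 3 and every other cycle thereafter.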

[3] = assay type: in vivo, human; settings: for AUC / Cmax / T1/2 / Tmax / Urine excretion, %dose: mean (range); for Urine excretion, %dose: urine 0-24 hr
Outline: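 Patients with refractory solid tumors took the capsule with water after overnight fasting. Plasma was drawn predose and at 0.5, 1, 2, 4, 6, 9, 12, 24, 32 and 48 h, then stored at −70°C. Drug was extracted into ethyl acetate and quantified by LC–ESI single-quadrupole MS (LLOQ 5 ng/ml). Parameters were noncompartmental per patient, with Cmax and Tmax as observed. Renal clearance = Ae,0–24/AUC0–24.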

[4] = cited from earlier work
[5] = Population pharmacokinetic analysis
[6] = 5 mg single oral dose, cycle 1 day 1, n=2
[7] = 10 mg single oral dose, cycle 1 day 1, n=6
[8] = 15 mg single oral dose, cycle 1 day 1, n=3
[9] = 20 mg single oral dose, cycle 1 day 1, n=9
[10] = 25 mg single oral dose, cycle 1 day 1, n=6
[11] = 30 mg single oral dose, cycle 1 day 1, n=8
[12] = 35 mg single oral dose, cycle 1 day 1, n=6
[13] = 40 mg single oral dose, cycle 1 day 1, n=3

(α -(3-aminophthalimido) glutarimide) [lenalidomide]
patients with dose reductions ([1]; continuous doses, 4 out of 15 patients): 27% | Anemia, Grade 3, number of patients ([1]; continuous dosing (n=15)): 1 | Constipation, Grade 1, number of patients ([1]; continuous dosing (n=15)): 2 | Constipation, Grade 2, number of patients ([1]; continuous dosing (n=15)): 1 | Diarrhea, Grade 1, number of patients ([1]; continuous dosing (n=15)): 4 | Dizziness, Grade 1, number of patients ([1]; continuous dosing (n=15)): 3 | Dizziness, Grade 2, number of patients ([1]; continuous dosing (n=15)): 1 | Fatigue, Grade 1, number of patients ([1]; continuous dosing (n=15)): 4 | Fatigue, Grade 2, number of patients ([1]; continuous dosing (n=15)): 1 | Flatulence, Grade 1, number of patients ([1]; continuous dosing (n=15)): 3 | Hypotension, Grade 1, number of patients ([1]; continuous dosing (n=15)): 2 | Hypotension, Grade 3, number of patients ([1]; continuous dosing (n=15)): 1 | Nausea, Grade 1, number of patients ([1]; continuous dosing (n=15)): 4 | Neuropathic Sensory, Grade 1, number of patients ([1]; continuous dosing (n=15)): 4 | Neutropenia, Grade 1, number of patients ([1]; continuous dosing (n=15)): 1 | Neutropenia, Grade 2, number of patients ([1]; continuous dosing (n=15)): 3 | Neutropenia, Grade 3, number of patients ([1]; continuous dosing (n=15)): 2 | Pleural effusion, Grade 1, number of patients ([1]; continuous dosing (n=15)): 2 | Pruritus, Grade 1, number of patients ([1]; continuous dosing (n=15)): 5 | Pruritus, Grade 2, number of patients ([1]; continuous dosing (n=15)): 1 | Rash/desquamation, Grade 1, number of patients ([1]; continuous dosing (n=15)): 4 | SGPT, Grade 2, number of patients ([1]; continuous dosing (n=15)): 2 | Thrombosis, Grade 3, number of patients ([1]; continuous dosing (n=15)): 2 | Anemia, Grade 1, number of patients ([1]; intermittent dose (n=35)): 1 | Anemia, Grade 2, number of patients ([1]; intermittent dose (n=35)): 1 | Anemia, Grade 3, number of patients ([1]; intermittent dose (n=35)): 1 | Anorexia, Grade 1, number of patients ([1]; intermittent dose (n=35)): 3 | Anorexia, Grade 2, number of patients ([1]; intermittent dose (n=35)): 1 | Constipation, Grade 1, number of patients ([1]; intermittent dose (n=35)): 4 | Constipation, Grade 2, number of patients ([1]; intermittent dose (n=35)): 5 | Diarrhea, Grade 1, number of patients ([1]; intermittent dose (n=35)): 5 | Diarrhea, Grade 3, number of patients ([1]; intermittent dose (n=35)): 1 | Dizziness, Grade 1, number of patients ([1]; intermittent dose (n=35)): 8 | Dysgeusia, Grade 1, number of patients ([1]; intermittent dose (n=35)): 3 | Edema, Grade 1, number of patients ([1]; intermittent dose (n=35)): 4 | Fatigue, Grade 1, number of patients ([1]; intermittent dose (n=35)): 14 | Fever, Grade 1, number of patients ([1]; intermittent dose (n=35)): 4 | Hemolysis, Grade 2, number of patients ([1]; intermittent dose (n=35)): 1 | Hemolysis, Grade 4, number of patients ([1]; intermittent dose (n=35)): 1 | Infection, Grade 2, number of patients ([1]; intermittent dose (n=35)): 1 | Infection, Grade 3, number of patients ([1]; intermittent dose (n=35)): 2 | Insomnia, Grade 1, number of patients ([1]; intermittent dose (n=35)): 5 | Leukopenia, Grade 2, number of patients ([1]; intermittent dose (n=35)): 1 | Leukopenia, Grade 3, number of patients ([1]; intermittent dose (n=35)): 1 | Myalgia, Grade 1, number of patients ([1]; intermittent dose (n=35)): 5 | Myalgia, Grade 2, number of patients ([1]; intermittent dose (n=35)): 1 | Nausea, Grade 1, number of patients ([1]; intermittent dose (n=35)): 9 | Nausea, Grade 2, number of patients ([1]; intermittent dose (n=35)): 1 | Neutropenia, Grade 1, number of patients ([1]; intermittent dose (n=35)): 1 | Neutropenia, Grade 2, number of patients ([1]; intermittent dose (n=35)): 2 | Neutropenia, Grade 3, number of patients ([1]; intermittent dose (n=35)): 2 | Neutropenia, Grade 4, number of patients ([1]; intermittent dose (n=35)): 3 | Pleural effusion, Grade 1, number of patients ([1]; intermittent dose (n=35)): 2 | Pleural effusion, Grade 3, number of patients ([1]; intermittent dose (n=35)): 1 | Pruritus, Grade 1, number of patients ([1]; intermittent dose (n=35)): 4 | Pruritus, Grade 2, number of patients ([1]; intermittent dose (n=35)): 1 | Rash/desquamation, Grade 1, number of patients ([1]; intermittent dose (n=35)): 7 | Rash/desquamation, Grade 2, number of patients ([1]; intermittent dose (n=35)): 3 | Supraventricular arrythmia, Grade 4, number of patients ([1]; intermittent dose (n=35)): 1 | Thrombocytopenia, Grade 1, number of patients ([1]; intermittent dose (n=35)): 3 | Thrombocytopenia, Grade 3, number of patients ([1]; intermittent dose (n=35)): 2 | patients with dose reductions ([1]; intermittent doses, 7 out of 30 patients): 23% | dose up to which lenalidomide was well tolerated ([1]; intermittent dosing schedule, 21 days on, 7 days off): up to 35 mg/day | median time on-study of patients with stable disease ([2]; 12 patients, range 4 – 11): 5 months | complete or partial response ([2]; 44 evaluable patients): No complete or partial response was noted | patients with stable disease who had prostate cancer ([2]; of 12 patients with SD): 9 | AUC [3, 6]: 302 (257, 346) ng·hr/ml | Cmax [3, 6]: 80 (66, 93) ng/ml | T1/2 [3, 6]: 2.7 (2.1, 3.3) hr | Tmax [3, 6]: 0.75 (0.5, 1) hr | AUC [3, 7]: 571 (256–1415) ng·hr/ml | Cmax [3, 7]: 107 (59–163) ng/ml | T1/2 [3, 7]: 3.1 (2.4–4.2) hr | Tmax [3, 7]: 1 (0.5– 4) hr | AUC [3, 8]: 1090 (712–1391) ng·hr/ml | Cmax [3, 8]: 195 (174–224) ng/ml | Tmax [3, 8]: 2 (1–4) hr | AUC [3, 9]: 1901 (239–4093) ng·hr/ml | Cmax [3, 9]: 343 (64–621) ng/ml | T1/2 [3, 9]: 3.1 (1.9–7.8) hr | Tmax [3, 9]: 1 (0.5–6.1) hr | AUC [3, 10]: 3820 (1081–11363) ng·hr/ml | Cmax [3, 10]: 451 (311–631) ng/ml | T1/2 [3, 10]: 5.3 (1.6–15.9) hr | Tmax [3, 10]: 1.5 (0.5–8.9) hr | AUC [3, 11]: 4040 (844–15445) ng·hr/ml | Cmax [3, 11]: 593 (69–1315) ng/ml | T1/2 [3, 11]: 4.0 (3.2–14.2) hr | Tmax [3, 11]: 1.5 (0.5–6) hr | Urine excretion, %dose ([3]; 30 mg single oral dose, n=3): 47.0 (36.3–62.0) %dose | AUC [3, 12]: 5309 (3172–7062) ng·hr/ml | Cmax [3, 12]: 782 (594–969) ng/ml | T1/2 [3, 12]: 6.7 (3.7–14.5) hr | Tmax [3, 12]: 1 (0.5–4) hr | Urine excretion, %dose ([3]; 35 mg single oral dose, n=4): 54.6 (48.3–63.1) %dose | AUC [3, 13]: 3926 (3281–4656) ng·hr/ml | Cmax [3, 13]: 842 (648–1002) ng/ml | T1/2 [3, 13]: 4.1 (1.8–6.2) hr | Tmax [3, 13]: 1 (0.75–2) hr | Urine excretion, %dose ([3]; 40 mg single oral dose, n=2): 44.9 (43.8, 46.0) %dose | CL/F_renal as share of the total clearance ([3]; 9 patients): about 50% | amount of unchanged lenalidomide excreted into urine for 24 hours ([3]; 30-40 mg dose groups): 45–55 % of dose | mean half-life (T1/2) ([3]; across all doses 5-40 mg, oral): 3.9 h | time of peak plasma concentration ([3]; after single oral administration): around 1 hour | unchanged lenalidomide excreted into urine, fraction of dose ([4]; healthy volunteers): two thirds | increase of lenalidomide exposure in mild RI over normal function ([4]; patients with multiple myeloma): 56% | interpatient variability on total lenalidomide clearance ([5]; before inclusion of CLCr in the model): 70.6% | BSV of Tlag, Population Mean (95% CI) ([5]; final PopPK model): 30.0 (2.2 – 47.9) CV% | BSV of V/F, Population Mean (95% CI) ([5]; final PopPK model): 33.0 (1.0 – 48.0) CV% | BSV of ka, Population Mean (95% CI) ([5]; final PopPK model): 146 (95 – 184) CV% | Residual error, Population Mean (95% CI) ([5]; final PopPK model): 34.0 (26.9 – 40.0) CV% | Tlag, Population Mean (95% CI) ([5]; final PopPK model): 0.37 (0.30 – 0.43) hr | V/F, Population Mean (95% CI) ([5]; final PopPK model): 57.8 (49.4 – 66.2) L | ka, Population Mean (95% CI) ([5]; final PopPK model): 4.60 (0.66 – 8.54) 1/hr | CL/F, Mild RI, Population Mean (95% CI) ([5]; final PopPK model, 50 ≤ CLCr ≤ 80 mL/min): 136 (97 – 175) ml/min | CL/F, Normal renal function, Population Mean (95% CI) ([5]; final PopPK model, CLCr > 80 mL/min): 243 (193 – 297) ml/min | BSV of Tlag, Bootstrap Median (95% CI) ([5]; non-parametric bootstrap): 29.1 (4.5 – 65.1) CV% | BSV of V/F, Bootstrap Median (95% CI) ([5]; non-parametric bootstrap): 31.5 (14.5 – 52.4) CV% | BSV of ka, Bootstrap Median (95% CI) ([5]; non-parametric bootstrap): 143 (92 – 197) CV% | Residual error, Bootstrap Median (95% CI) ([5]; non-parametric bootstrap): 33.8 (27.4 – 40.9) CV% | Tlag, Bootstrap Median (95% CI) ([5]; non-parametric bootstrap): 0.37 (0.25 – 0.43) hr | V/F, Bootstrap Median (95% CI) ([5]; non-parametric bootstrap): 57.8 (51.3 – 66.7) L | ka, Bootstrap Median (95% CI) ([5]; non-parametric bootstrap): 4.67 (2.52 – 9.19) 1/hr | CL/F, Mild RI, Bootstrap Median (95% CI) ([5]; non-parametric bootstrap, 50 ≤ CLCr ≤ 80 mL/min): 136 (103 – 178) ml/min | CL/F, Normal renal function, Bootstrap Median (95% CI) ([5]; non-parametric bootstrap, CLCr > 80 mL/min): 243 (202 – 297) ml/min | dose-normalized AUC ([5]; patients with normal renal function): 75 ng·h/ml per mg | dose-normalized AUC ([5]; renally impaired subjects (mild RI)): 167 ng·h/ml per mg
